The values below come from ChEMBL document CHEMBL4513216, “Probing the Open Global Health Chemical Diversity Library for Multistage-Active Starting Points for Next-Generation Antimalarials” (ACS Infect Dis, 2020).

A short description of this series: Toxicity liver stage against HepG2, at 10uM. Also noted: test concentration 10 uM, cell line HepG2-A16-CD81EGFP. The series is classed as cell-based. The settings on record: human, HepG2-A16-CD81EGFP cells; read-out: INHIBITION
Put shortly: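 Uninfected HepG2-A16-CD81EGFP cells, 3 × 10^3 per well, 1536-well, plated on prespotted compound at 10 μM final, parasite-free screening media added to match infected plates; puromycin 10 μM positive, DMSO 0.5% negative; run in parallel with 48 h PbLuc assay at 37 °C, 5% CO2; viability by CellTiter-Glo luminescence, normalized to controls.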

`Cc1nn(C(C)(C)C)c(=O)n1CC(=O)NC(C)(C)C`: the cytotoxicity at 10 µM amounted to 1.45%.

For `COc1nn(C)cc1C(=O)N1CCC(c2nnc(C3CC3)o2)CC1`, the cytotoxicity at 10 µM stood at 5.14%.

For `COCCN1CCc2c(CNC(=O)c3nccn3C)cncc2C1`, the cytotoxicity at 10 µM was -107%.

With `Cc1ncsc1C(=O)NC1CCN(CC(=O)N(C)c2ccccc2)CC1`, the cytotoxicity at 10 µM worked out at 1.26%.

For `Cc1noc(C(C)N2CCN(CC(=O)N3CCOCC3)CC2)n1` (stereo not drawn), the cytotoxicity at 10 µM is -8.41%.

On to `O=S(=O)(NCCNc1ccc(-n2cccn2)nn1)c1ccccc1`, for which the cytotoxicity at 10 µM was -8.55%.

As for `OCCN1CCOC2(CCCN(c3ncc(F)cn3)C2)C1` (stereo not drawn), the cytotoxicity at 10 µM is 5.98%.

Take `CCNc1cc2c(nn1)CCN(C(=O)c1nccnc1N)C2`: the cytotoxicity at 10 µM is -16.4%.

As for `CCc1ccc(OCC(O)CN2CCN(CCO)CC2)cc1` (stereo not drawn), the cytotoxicity at 10 µM was -11.9%.

As to `Cc1cc(NC(=O)N(CCO)Cc2ccsc2)no1`, the cytotoxicity at 10 µM was -5.57%.

`c1cncc(COCC2CN(Cc3ccco3)Cc3ccnn3C2)c1` (stereo not drawn): the cytotoxicity at 10 µM is -14.4%.

Take `c1ccc(OC[C@@H]2CCC[C@@]23CNCCO3)nc1`: the cytotoxicity at 10 µM was determined as 9.93%.

Take `O=C(NCc1nnc2n1CCC2)c1ccc(C2CCCO2)s1` (stereo not drawn): the cytotoxicity at 10 µM is -12.4%.

Take `c1ccc(CN2CCOC3(CCN(c4ncccn4)CC3)C2)nc1`: the cytotoxicity at 10 µM is -2.42%.

With `CC(C)C(C(=O)N1CCN(Cc2ccncc2)CC1)n1cncn1` (stereo not drawn), the cytotoxicity at 10 µM was -13%.

In the case of `COc1cc2c(cc1OC)CN(C(=O)NCC1CCCO1)CC2` (stereo not drawn), the cytotoxicity at 10 µM was -16%.

Turning to `O=C(c1ccc(-c2cccc3c2CCNC3)o1)N1CCCC1`, the cytotoxicity at 10 µM was determined as 3.34%.

For `COCCn1ccc(=O)c(OCC(=O)Nc2ccc(OC)cc2)c1C`, the cytotoxicity at 10 µM amounted to 0.955%.

Take `CCc1nc2ccccc2n1C(CC)C(=O)N(C)Cc1nc(C)c[nH]1` (stereo not drawn): the cytotoxicity at 10 µM is -2.53%.

For the molecule `CCC(C(=O)NC1(CN2CCOCC2)CCCC1)n1cccn1` (stereo not drawn), the cytotoxicity at 10 µM was determined as 4.52%.

Turning to `CN1CCN(C(=O)C2(NC(N)=O)CCCCC2)Cc2ccccc21`, the cytotoxicity at 10 µM is -6.32%.

In the case of `CCOCC1CN(C(=O)Cc2cccs2)Cc2ccnn2C1` (stereo not drawn), the cytotoxicity at 10 µM is -78.7%.

On to `CCOC(=O)[C@H]1CNC[C@H]1C(=O)OCC`, for which the cytotoxicity at 10 µM was 9.24%.

With `O=C(C1CCN(c2cccnn2)C1)N1CCOCC1` (stereo not drawn), the cytotoxicity at 10 µM was -25.4%.

Consider `COc1ccc(OC)c([C@@H]2N[C@H](c3nccs3)Cc3ccsc32)c1`, for which the cytotoxicity at 10 µM is 12.6%.

With `Cc1ncsc1C(=O)NCCNc1ncccn1`, the cytotoxicity at 10 µM turned out to be 1.76%.

For `COc1cc(C(=O)NC(CC(=O)O)c2cccs2)cc(Cl)c1OC` (stereo not drawn), the cytotoxicity at 10 µM was 4.31%.

On to `O=C(O)[C@]12CCCN(Cc3ccsc3)C[C@H]1CN(c1ccccn1)C2`, for which the cytotoxicity at 10 µM is -139%.

For the molecule `CCc1nnc(SC2CCN(c3ccccc3F)C2=O)n1C` (stereo not drawn), the cytotoxicity at 10 µM amounted to 1.77%.

Turning to `c1cnc(-c2noc(C3CN(Cc4ccsc4)C3)n2)cn1`, the cytotoxicity at 10 µM was found to be 0.435%.

Consider `CNC(=O)NC(=O)CSc1ccc2c(c1)CCC2`, for which the cytotoxicity at 10 µM is 19.6%.

`c1ccc(CCc2n[nH]c(C3CCOC3)n2)cc1` (stereo not drawn): the cytotoxicity at 10 µM was 2.78%.

As to `Cn1nc(C(=O)NCc2ccccc2C(F)(F)F)c2c1CCS(=O)(=O)C2`, the cytotoxicity at 10 µM worked out at 5.37%.

For `COc1cc(F)ccc1C(C(=O)O)N1CCN(C2CCCCC2)CC1` (stereo not drawn), the cytotoxicity at 10 µM was -8.93%.

Turning to `CCN(Cc1cccc(F)c1)S(=O)(=O)N1CCOCC1`, the cytotoxicity at 10 µM is -1.71%.

For `CN(Cc1ccsc1)C(=O)CN1CCc2c(ncn2C)C1`, the cytotoxicity at 10 µM is 2.83%.

With `CCC(C(=O)NCC1=CCCN(C)C1)c1ccccc1` (stereo not drawn), the cytotoxicity at 10 µM is -2.65%.

`c1cc(CNc2ccc(-c3nc(C4CC4)no3)cn2)no1`: the cytotoxicity at 10 µM turned out to be 1.79%.

`Cc1nn(C)c(C)c1C1CCCN1CC(=O)Nc1cc(C(C)C)no1` (stereo not drawn): the cytotoxicity at 10 µM is 2.07%.

As for `Cc1nc2c(c(NCC(c3ccccc3C)N(C)C)n1)CCNC2` (stereo not drawn), the cytotoxicity at 10 µM came out at 19.2%.

As for `O=C(C1CCCO1)N1C[C@@H]2CCN(c3cnccn3)C[C@@H]2C1` (stereo partly drawn), the cytotoxicity at 10 µM is -0.832%.

With `O[C@@H]1CCN(c2ccc3c(Cl)ccnc3c2F)C1`, the cytotoxicity at 10 µM came out at 2.12%.

For `Cc1noc(C)c1CN1CCn2cc(CNC(=O)C3CCC3)nc2C1`, the cytotoxicity at 10 µM came to 5.28%.

In the case of `Cn1c(N)c2c(=O)n(C)c(-c3ccc(Cl)cc3)cc2c(C#N)c1=O`, the cytotoxicity at 10 µM is -8.91%.

`CNC(=O)c1cc2c(nc1NCC(C)C)CCN(c1ncccn1)CC2`: the cytotoxicity at 10 µM is -157%.

As to `CCc1nccn1C1CCCN(C(=O)Cc2cn3ccsc3n2)C1` (stereo not drawn), the cytotoxicity at 10 µM was -23%.

In the case of `Cn1nc(C(=O)N2CCCCC2c2nc3cc(F)ccc3[nH]2)ccc1=O` (stereo not drawn), the cytotoxicity at 10 µM is -18.2%.

For `CN(c1ncc(C(N)=O)cc1Cl)C1CCC(c2ccccc2)CC1` (stereo not drawn), the cytotoxicity at 10 µM came out at 38.8%.

On to `O=c1[nH]c(COc2ccc(Cl)cc2)nc2c1CCNC2`, for which the cytotoxicity at 10 µM came to 6.6%.

As to `O=C(NCC(c1ccccc1)N1CCOCC1)Nc1cn[nH]c1` (stereo not drawn), the cytotoxicity at 10 µM is -15.8%.

Regarding `Cc1ccc(N2CCCC(N(C)Cc3c(C)noc3C)C2)nn1` (stereo not drawn), the cytotoxicity at 10 µM was -14%.

With `COc1ccc(-n2ccc(C(=O)NCCN3CCCCCC3)n2)cc1`, the cytotoxicity at 10 µM is -3.84%.

In the case of `COc1cc(Cl)cc(CN2CCCC(N3CCOCC3)C2)c1OC` (stereo not drawn), the cytotoxicity at 10 µM was 0.944%.

On to `CCn1ncc2c1CCCC2NCc1ccc2c(c1)OCCO2` (stereo not drawn), for which the cytotoxicity at 10 µM is -9.12%.

For the molecule `CCS(=O)(=O)N1CCc2ccc(NC(=O)NC3CCCCC3)cc21`, the cytotoxicity at 10 µM is -4.56%.

As to `COC(=O)c1sccc1S(=O)(=O)N1CCc2c(ncnc2N(C)C)C1`, the cytotoxicity at 10 µM is -1.6%.

Regarding `O=c1ccc(-c2ccccc2F)nn1CN1CCCCCC1`, the cytotoxicity at 10 µM came to 5.76%.

`COC(=O)C1CN(CC(=O)Nc2ccccc2Cl)c2ccccc21` (stereo not drawn): the cytotoxicity at 10 µM worked out at 14.3%.

Take `COCC(=O)N1CCCC1c1nc(C)c2c(n1)N(CC(C)C)C(=O)CC2` (stereo not drawn): the cytotoxicity at 10 µM was 1.6%.

Turning to `O=c1[nH]c(CCN2CCCCC2Cn2cccn2)nc2ccccc12` (stereo not drawn), the cytotoxicity at 10 µM was -16.4%.

Take `CC(C)c1nnc2n1CC(CNCc1cccnc1)CC2` (stereo not drawn): the cytotoxicity at 10 µM amounted to 6.59%.

Take `CCc1noc(CN(C)CCC(=O)Nc2ccc(C#N)c(Cl)c2)n1`: the cytotoxicity at 10 µM came out at 22.5%.

For the molecule `CCN1CC(=O)c2sc(NC(C)C)nc2C1`, the cytotoxicity at 10 µM is -10.6%.

In the case of `CSCc1noc(CN2CCC3(CC2)CC(=O)N(CC=C(C)C)C3)n1`, the cytotoxicity at 10 µM was -0.589%.

In the case of `COCc1nc(C2CC2)nn1-c1cc(Cl)ccc1OC`, the cytotoxicity at 10 µM is -10.2%.

In the case of `Cc1cnc(CN2CCCC(c3cc(C(N)=O)[nH]n3)C2)o1` (stereo not drawn), the cytotoxicity at 10 µM is -9.14%.

For `CCn1ccnc1CN1CCN(C(C)C(=O)N2CCCC2)CC1` (stereo not drawn), the cytotoxicity at 10 µM is -3.97%.

Regarding `O=C(NCCC1=CCCCC1)Nc1cc(C(F)(F)F)c[nH]c1=O`, the cytotoxicity at 10 µM was -8.39%.

Take `Cc1noc(C)c1CN(Cc1ccccc1)C(C)CN1CCOCC1` (stereo not drawn): the cytotoxicity at 10 µM came to 7.97%.

Turning to `CC(=O)N1CCCc2ccc(S(=O)(=O)N3CCCCC3C)cc21` (stereo not drawn), the cytotoxicity at 10 µM is -15.1%.

On to `O=C(NCCn1ccnc1)c1cccc(Br)c1`, for which the cytotoxicity at 10 µM was 9.3%.

Regarding `Cc1ccc(-n2ccnc2)c(C(=O)NCCOCC2CCCO2)c1` (stereo not drawn), the cytotoxicity at 10 µM was -139%.

With `Cc1ccc(N2C[C@H]3CCC[C@@]3(COc3cccnc3)C2)nn1`, the cytotoxicity at 10 µM stood at 9.43%.

For the molecule `CCn1ccnc1CN1CCN(C(C)C(=O)NC2CCCCC2)CC1` (stereo not drawn), the cytotoxicity at 10 µM was -2.17%.

`Cc1csc(N2CCCN(C(=O)c3ccsc3)CC2)n1`: the cytotoxicity at 10 µM is 5.28%.

On to `CC1CCCCN1c1nc2c(c(=O)[nH]1)CCN(Cc1ccccc1F)C2` (stereo not drawn), for which the cytotoxicity at 10 µM is -4.39%.

As to `c1csc(-c2noc(CN3CCc4c(ncn4C4CC4)C3)n2)c1`, the cytotoxicity at 10 µM was 5.93%.

Take `Cn1cc(-c2ncnc3c2CCN(CC2CCOC2)CC3)cn1` (stereo not drawn): the cytotoxicity at 10 µM is -112%.

With `Cc1ncsc1CCC(=O)N1CCCC[C@H](N(C)C)C1`, the cytotoxicity at 10 µM was -22.5%.

Consider `CC(=O)NCCCNC(=O)N1CCN(c2cc(F)ccc2F)CC1`, for which the cytotoxicity at 10 µM was -5.14%.

Turning to `Cc1cc(CN2C[C@@H]3COC[C@]3(CNC(=O)c3ccsc3)C2)no1`, the cytotoxicity at 10 µM was determined as 1.41%.

Take `Cc1cc(C)c2nc(CNC3CCNC3=O)cc(O)c2c1` (stereo not drawn): the cytotoxicity at 10 µM was 5.92%.

With `Cc1ccc(C(=O)N2CC[C@@H]3CN(C4CCOCC4)CCO[C@@H]3C2)o1`, the cytotoxicity at 10 µM is -121%.

As for `CS(=O)(=O)NCCC(=O)N1CCCC1c1noc(C2CC2)n1` (stereo not drawn), the cytotoxicity at 10 µM was -10.4%.

Take `COCC[C@]1(O)CCN(c2ncc(Cl)cc2F)C[C@H]1C`: the cytotoxicity at 10 µM amounted to 12.8%.

`Cc1cnn(CC2CCCN2Cc2noc(C)n2)c1` (stereo not drawn): the cytotoxicity at 10 µM is 0.742%.

Turning to `CCC[C@@H]1CN(C(=O)c2conc2-c2ccccc2)C[C@H]1N(C)C`, the cytotoxicity at 10 µM was found to be 2.29%.

`COc1cccc2c1OCC(CNC(=O)Cc1cnccn1)C2` (stereo not drawn): the cytotoxicity at 10 µM was -145%.

On to `CC(C)Oc1cccc(CC(=O)NC2CCN(CC(N)=O)CC2)c1`, for which the cytotoxicity at 10 µM was determined as 3.05%.

For `O=C(NC1CC1)c1ccnc(N2CCOC(c3ccc(Cl)c(Cl)c3)C2)c1` (stereo not drawn), the cytotoxicity at 10 µM amounted to 14%.

For the molecule `O=C(O)c1c(-c2ccncc2)ncc2c1CCN(Cc1ccco1)C2`, the cytotoxicity at 10 µM was -3.6%.

`CCNC(=O)[C@@H]1C[C@@H](NC(=O)c2ccc(C)s2)CN1Cc1ccccn1`: the cytotoxicity at 10 µM was -3.73%.

Turning to `O=c1c2c[nH]c(N3CCOCC3)nc-2cn1C1CCS(=O)(=O)C1` (stereo not drawn), the cytotoxicity at 10 µM came out at 3.41%.

In the case of `CC1COCCN1C(=O)Cc1cc(Cl)c2c(c1)OCCCO2` (stereo not drawn), the cytotoxicity at 10 µM was -1.43%.

Turning to `Cc1n[nH]c(C)c1C1COCCN1C(=O)c1n[nH]c2ccccc12` (stereo not drawn), the cytotoxicity at 10 µM was -3.63%.

In the case of `O=C1CNc2ncnc(N3CCN(Cc4cccc(F)c4)CC3)c2N1`, the cytotoxicity at 10 µM amounted to 7.88%.

Consider `N#Cc1ccc(C(=O)O)nc1C=Cc1cccc(Br)c1`, for which the cytotoxicity at 10 µM was found to be 5.09%.

On to `Cc1nc(CNC(=O)NC(C)c2ccc3c(c2)OCCO3)cs1` (stereo not drawn), for which the cytotoxicity at 10 µM is -2.61%.
